High-throughput results from PubChem BioAssay.
T cruzi growth-1: T. cruzi proliferation inhibition | T. cruzi beta-gal in NIH3T3, GalScreen luminescence, 90 h | inhibition, % at 8.34 µM | 77,000 compounds, 5.9% hits | AID 624255;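 active = mean inhibition above about 93%, with at least 55% of replicates each passing it, limit read from the data, passing the limit was not always enough; inconclusive = only one of those two conditions holds; inactive = neither condition holds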
Pf Dd2 growth: inhibitors of Plasmodium falciparum Dd2 growth; P. falciparum Dd2 growth, SYBR Green, 72 h; active compounds read low; activity change, % at 10 µM; 94,000 compounds, 2.3% hits; AID 1159554; in the data active = activity change below about -80%; inconclusive = no clear call, values can overlap the other calls
IDH1 mut inh: inhibitors of human IDH1 R132H; O75874; IDH1 R132H reductase, diaphorase/resazurin fluorescence, 60 min; inhibition, % at 10 µM; 70,000 compounds, 0.18% hits; AID 624101; in the data active = inhibition above about 34%; inconclusive = no clear call, values can overlap the other calls; inactive = below about 11%
KDM4C inh: KDM4C (human) demethylase inhibition; Q9H3R0; GST-KDM4C 2-372, H3K9me3 peptide, LANCE TR-FRET; 96,000 compounds, 0.15% hits; AID 720574; inhibition, % at 12.5 µM;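 active = mean replicate inhibition above about 25%, with at least 55% of replicates also reaching it, limit read from the data, passing the limit was not always enough; inconclusive = only one of those two conditions met; inactive = neither condition met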
Target sequence (Q9H3R0 2-372 limits assumed): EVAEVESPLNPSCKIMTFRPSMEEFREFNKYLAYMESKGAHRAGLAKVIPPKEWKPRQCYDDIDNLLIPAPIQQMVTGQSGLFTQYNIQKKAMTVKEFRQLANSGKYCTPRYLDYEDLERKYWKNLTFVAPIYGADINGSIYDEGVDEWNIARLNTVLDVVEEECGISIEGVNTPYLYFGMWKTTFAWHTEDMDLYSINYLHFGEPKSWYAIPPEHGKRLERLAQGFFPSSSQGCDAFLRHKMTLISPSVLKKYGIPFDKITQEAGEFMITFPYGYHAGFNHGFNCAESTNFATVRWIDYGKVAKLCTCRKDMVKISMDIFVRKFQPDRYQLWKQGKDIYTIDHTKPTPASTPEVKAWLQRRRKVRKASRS
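System: N-terminal GST-fused human GASC-1 (KDM4C) fragment, residues 2-372 / Amount: 10 nM GST-KDM4C in enzyme reaction / Also added: H3K9me3 peptide with Fe(II)/2OG / Times: 30 min demethylation and 1 h detection at room temperature / Signal: LANCE TR-FRET / Read-out basis: Fall in 671/618 emission ratio as inhibition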
T cruzi growth-2: blocks T. cruzi growth in NIH3T3 host cells; shares compounds with T cruzi growth-1; T. cruzi beta-gal in NIH3T3, GalScreen luminescence, 90 h; inhibition, % at 8.35 µM; 5,600 compounds, 72% hits; AID 651739;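 active = mean replicate inhibition above about 95% and at least 55% of replicates individually reaching it, limit read from the data; inconclusive = only one of the two criteria is met; inactive = neither criterion is met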
T cruzi growth-3: blocks T. cruzi growth in NIH3T3 host cells. 5,600 compounds, 21% hits. inhibition, % at 2.09 µM. T. cruzi beta-gal in NIH3T3, GalScreen luminescence, 90 h. AID 651740. shares compounds with T cruzi growth-1;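 active = mean inhibition above about 95%, with at least 55% of replicates also reaching it, limit read from the data; inconclusive = meets just one of the two conditions; inactive = meets neither condition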
NIH3T3 tox: NIH/3T3 (mouse) viability loss | AID 651742 | shares compounds with T cruzi growth-1 | cytotoxicity (signal decrease), % at 8.35 µM | NIH/3T3 viability, CellTiter-Glo ATP luminescence, 90 h | 5,600 compounds, 14% hits;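 active = mean signal decrease across replicates above about 35% based on untreated-well scatter, with enough replicates individually passing, limit read from the data; inconclusive = no rule stated though some were filed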
3T3 cytotox 2: cytotoxicity in mouse NIH/3T3 fibroblasts. AID 651744. inhibition, % at 24.9 µM. shares compounds with T cruzi growth-1. 5,600 compounds, 56% hits. NIH/3T3 viability, CellTiter-Glo ATP luminescence, 90 h;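 active = mean loss of cell viability signal at or above a set limit, and enough replicates individually reaching it; inconclusive = meets only the mean limit or only the replicate share; inactive = meets neither condition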
A number is an active result; – = inactive; ? = inconclusive; · = no result shown; ! = not confirmed by another sample. An excerpt weighted towards active compounds, which were near 5.8% of everything screened.

SMILES	T cruzi growth-1	Pf Dd2 growth	IDH1 mut inh	KDM4C inh	T cruzi growth-2	T cruzi growth-3	NIH3T3 tox	3T3 cytotox 2
O=S(=O)(c1ccccc1F)N1CCCCN2[C@H](CO)[C@@H](c3ccc(-c4ccncc4)cc3)[C@H]2C1	–	–	·	–	·	·	·	·
CCCC#Cc1ccc([C@H]2[C@H](C#N)N(S(=O)(=O)c3cccc(F)c3)[C@H]2CO)cc1	98	–	·	–	103	105	–	59
COc1ccc(NC(=O)c2oc3ccccc3c2NC(=O)Cc2coc3cc(C)cc(C)c23)cc1	·	·	–	·	·	·	·	·
N#C[C@H]1[C@H](c2ccc(-c3cccc(F)c3)cc2)[C@@H](CO)N1S(=O)(=O)c1cccc(F)c1	98	–	·	–	105	–	41	104
OC[C@H]1[C@@H](c2ccc(C#Cc3cccnc3)cc2)[C@H]2CN(Cc3ccccc3F)CCCCN21	?	–	·	–	106.2	–	–	74.0
CCNC(=O)[C@H]1[C@H](CO)[C@H]2Cn3c(ccc(C4=CCCCC4)c3=O)[C@@H]1N2Cc1cocn1	?	–	·	–	–	–	–	–
Cc1ccc(-c2ccc3c(c2)O[C@H](CN(C)Cc2ccccc2)[C@H](C)CN([C@H](C)CO)S3(=O)=O)cc1	121	–	–	–	–	110	–	106
O=[N+]([O-])c1ccc(OCCCSc2ncccn2)cc1	·	·	–	·	·	·	·	·
CC(C)CC#Cc1ccc2c(c1)O[C@H](CN(C)C(=O)c1cccc(F)c1)[C@H](C)CN([C@H](C)CO)S2(=O)=O	126.2	–	–	–	104.0	107.9	–	103.8
C[C@H]1CN([C@@H](C)CO)C(=O)c2cccc(NC(=O)CCCCCC(=O)Nc3ccccc3N)c2O[C@@H]1CN(C)S(=O)(=O)c1ccc(Cl)cc1	106	?	–	–	105	–	–	–
CC(C)CC#Cc1ccc2c(c1)O[C@@H](CN(C)C(=O)Cc1ccncc1)[C@H](C)CN([C@@H](C)CO)S2(=O)=O	99.8	-82.1	–	–	98.5	–	–	–
COc1c(Cl)cc(C(=O)Nc2sc3c(c2C(=O)NCc2cccnc2)CCCC3)cc1Cl	·	·	–	·	·	·	·	·
C[C@@H]1CN([C@@H](C)CO)C(=O)Cc2cc(NC(=O)C3CCCCC3)ccc2O[C@@H]1CN(C)CC1CC1	97	–	–	–	–	–	–	–
C[C@H](CO)N1C[C@H](C)[C@@H](CN(C)Cc2ccc3c(c2)OCO3)Oc2cc(-c3cccc(C(=O)N(C)C)c3)ccc2S1(=O)=O	·	–	–	–	·	·	·	·
C[C@H](O)C#Cc1ccc([C@H]2[C@H]3CN(C(=O)c4cccc(F)c4)CCCCN3[C@H]2CO)cc1	102.4	–	·	–	?	–	–	28.2
C[C@H]1CN([C@@H](C)CO)S(=O)(=O)c2ccc(-c3ccccc3)cc2O[C@H]1CN(C)Cc1cccnc1	–	–	·	–	·	·	·	·
C[C@H](CO)N1C[C@H](C)[C@H](CN(C)C)Oc2c(NC(=O)CCCCCC(=O)Nc3ccccc3N)cccc2C1=O	·	–	·	–	·	·	·	·
CCCNC(=O)[C@@H]1[C@@H](CO)[C@@H]2Cn3c(ccc(-c4cccc(OC)c4)c3=O)[C@H]1N2CCC	100	–	·	–	–	–	–	–
C[C@@H]1CCCCO[C@@H](CN(C)Cc2ccc(C(F)(F)F)cc2)[C@@H](C)CN([C@H](C)CO)C(=O)c2cc(NC(=O)Nc3ccc(C(F)(F)F)cc3)ccc2O1	99	–	·	–	112	105	–	–
O=C(CCCN1C(=O)c2cccc3cccc(c23)C1=O)Nc1ccccc1C(F)(F)F	·	·	–	·	·	·	·	·
Cc1ccc(S(=O)(=O)N(C)C[C@H]2OCCCC[C@@H](C)Oc3ccc(NC(=O)NC4CCCCC4)cc3C(=O)N([C@H](C)CO)C[C@H]2C)cc1	99	–	·	–	105	?	–	–
O=C(C1CCCC1)N1CCCCN2[C@@H](CO)[C@H](c3ccc(C#CC4(O)CCCC4)cc3)[C@@H]2C1	?	–	·	·	97.7	–	–	43.8
CCC(C)C1NC(=O)C(CC(C)C)NC(=O)C(CC(=O)O)NC(=O)C(C(C)C)NC(=O)C(CC(C)C)NC(=O)C(CC(C)C)NC(=O)C(CCC(N)=O)NC(=O)CC(CCCCCCCCCC(C)C)OC1=O (configuration not stated)	·	·	–	·	·	·	·	·
COc1ccc(S(=O)(=O)N(C)C[C@H]2OCCCC[C@H](C)Oc3ccc(NC(=O)Nc4ccccc4)cc3C(=O)N([C@H](C)CO)C[C@H]2C)cc1	–	?	·	–	·	·	·	·
CCCNC(=O)[C@@H]1[C@@H](CO)[C@@H]2Cn3c(ccc(C4=CCCC4)c3=O)[C@H]1N2C(C)=O	106	–	·	–	108	–	–	–
SMILES	T cruzi growth-1	Pf Dd2 growth	IDH1 mut inh	KDM4C inh	T cruzi growth-2	T cruzi growth-3	NIH3T3 tox	3T3 cytotox 2
CC=Cc1ccc2n(c1=O)C[C@H]1[C@H](CO)[C@@H](C(=O)NCCC)[C@@H]2N1C(=O)C1CC1 (mixture of isomers)	111.9	–	·	–	99.0	–	–	–
C[C@H](CO)N1C[C@H](C)[C@@H](CN(C)Cc2ccc(-c3ccccc3)cc2)Oc2cc(C#CC(C)(C)O)ccc2S1(=O)=O	117.1	–	–	–	95.1	115.5	113.9	104.4
O=C(NCc1ccc(F)cc1)[C@@H]1[C@@H](CO)[C@@H]2Cn3c(cccc3=O)[C@H]1N2	?	–	·	–	–	–	–	–
CCc1cc(C(=O)OC)c(NC(=O)CC2Nc3cccc4cccc(c34)NC2=O)s1 (configuration not stated)	·	·	–	·	·	·	·	·
Cc1cc(NC(=O)CN(c2ccc(Cl)c(C(F)(F)F)c2)S(C)(=O)=O)ccc1Br	·	·	–	·	·	·	·	·
CC(C)C#Cc1ccc([C@@H]2[C@H](CO)N3CCCCN(C(=O)Nc4ccccc4)C[C@@H]23)cc1	–	–	·	–	·	·	·	·
C[C@H]1CN([C@@H](C)CO)S(=O)(=O)c2ccc(/C=C/c3ccccc3)cc2O[C@@H]1CN(C)C(=O)NC1CCCC1	99.1	–	·	–	?	–	–	96.0
CCCNC(=O)C[C@@H]1CC[C@@H]2[C@H](COC[C@@H](O)CN2Cc2ccccc2F)O1	110.6	–	·	–	–	–	–	–
O=C(C[C@@H]1C[C@H]2c3cc(NC(=O)Nc4ccccc4)ccc3O[C@H]2[C@H](CO)O1)NCc1cccc(F)c1	103.8	–	–	–	–	–	–	–
C[C@@H]1CN([C@H](C)CO)C(=O)c2c(c3ccccc3n2C)-c2ccccc2CO[C@@H]1CN(C)C	?	–	–	–	–	–	–	–
CCn1c(SCC(=O)Nc2ccc([N+](=O)[O-])cc2)nnc1-c1ccccc1F	·	·	–	·	·	·	·	·
C[C@@H]1CCCCO[C@H](CN(C)C(=O)Nc2ccc(C(F)(F)F)cc2)[C@H](C)CN([C@@H](C)CO)C(=O)c2cc(NC(=O)Nc3ccc4c(c3)OCO4)ccc2O1	117.3	–	–	–	107.3	108.6	–	–
COCC#Cc1ccc([C@H]2[C@@H](CO)N3CCCCN(S(=O)(=O)c4ccc(OC)cc4)C[C@@H]23)cc1	?	–	·	–	100	–	–	34
